These results are taken from ChEMBL document CHEMBL4673255, “Acylated 1H-1,2,4-Triazol-5-amines Targeting Human Coagulation Factor XIIa and Thrombin: Conventional and Microscale Synthesis, Anticoagulant Properties, and Mechanism of Action” (J Med Chem, 2020).

The target in one series is Coagulation factor XI (Homo sapiens, UniProt P03951). The series can be described thus: Inhibition of human coagulation factor XIA using Mes-dArg-Pro-Arg-AMC as fluorogenic substrate measured at 1 min interval for 1 hr by fluorometric assay.
The next series addresses Prothrombin (Homo sapiens, UniProt P00734). The series can be described thus: Inhibition of human coagulation factor alpha-thrombin using Boc-Val-Pro-Arg-AMC as fluorogenic substrate measured at 1 min interval for 1 hr by fluorometric assay.
In a further series the target is Plasminogen (Homo sapiens, UniProt P00747). The experiment in a line: Inhibition of human plasmin using Mes-dArg-Phe-Arg-AMC as fluorogenic substrate measured at 1 min interval for 1 hr by fluorometric assay.
In series [1] the test system is Blood. The experiment in a line: Anticoagulant activity in human blood assessed as increase in activated partial thromboplastin time at 300 uM incubated for 1 min by aPTT reagent based assay relative to control. Format: functional. The procedure, abridged: (§1)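 Compounds were tested at 300 µM, and the increase was expressed relative to DMSO. The doubling concentration (EC2×) is the concentration prolonging aPTT twofold. At least triplicate, mean ± SD.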

The target in series [2] is Urokinase-type plasminogen activator (Homo sapiens, UniProt P00749). The series can be described thus: Inhibition of human uPA using Tos-Gly-Pro-Arg-AMC as fluorogenic substrate measured at 1 min interval for 1 hr by fluorometric assay.
For a further series, the target named is Coagulation factor X (Homo sapiens, UniProt P00742). The series can be described thus: Inhibition of human coagulation factor Xa using Boc-Ile-Glu-Gly-Arg-AMC as fluorogenic substrate measured at 1 min interval for 1 hr by fluorometric assay.
Another series concerns the target T1, Monoglyceride lipase (Homo sapiens, UniProt Q99685).
T1 sequence (Q99685 whole entry): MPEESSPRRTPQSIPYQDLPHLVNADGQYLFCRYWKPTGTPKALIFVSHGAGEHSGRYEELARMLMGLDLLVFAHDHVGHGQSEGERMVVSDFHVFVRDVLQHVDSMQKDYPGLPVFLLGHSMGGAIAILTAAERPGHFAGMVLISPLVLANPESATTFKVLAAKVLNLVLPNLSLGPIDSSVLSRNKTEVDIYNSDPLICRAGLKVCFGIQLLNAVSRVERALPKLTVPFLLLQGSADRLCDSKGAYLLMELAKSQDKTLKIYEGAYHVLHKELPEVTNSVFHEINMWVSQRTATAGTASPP
The series can be described thus: Inhibition of human recombinant MAGL using 1,3-dihydroxypropan-2-yl 4-pyren-1-ylbutanoate as substrate measured after 45 mins by reverse-phase HPLC-based fluorescence assay.

A short description of series [3]: Inhibition of porcine trypsin using Z-Gly-Gly-Arg-AMC as fluorogenic substrate measured at 1 min interval for 1 hr by fluorometric assay. More on the design: species or system Sus scrofa.
The target of another series is T2, Coagulation factor XII (Homo sapiens, UniProt P00748).
T2 sequence (P00748 whole entry): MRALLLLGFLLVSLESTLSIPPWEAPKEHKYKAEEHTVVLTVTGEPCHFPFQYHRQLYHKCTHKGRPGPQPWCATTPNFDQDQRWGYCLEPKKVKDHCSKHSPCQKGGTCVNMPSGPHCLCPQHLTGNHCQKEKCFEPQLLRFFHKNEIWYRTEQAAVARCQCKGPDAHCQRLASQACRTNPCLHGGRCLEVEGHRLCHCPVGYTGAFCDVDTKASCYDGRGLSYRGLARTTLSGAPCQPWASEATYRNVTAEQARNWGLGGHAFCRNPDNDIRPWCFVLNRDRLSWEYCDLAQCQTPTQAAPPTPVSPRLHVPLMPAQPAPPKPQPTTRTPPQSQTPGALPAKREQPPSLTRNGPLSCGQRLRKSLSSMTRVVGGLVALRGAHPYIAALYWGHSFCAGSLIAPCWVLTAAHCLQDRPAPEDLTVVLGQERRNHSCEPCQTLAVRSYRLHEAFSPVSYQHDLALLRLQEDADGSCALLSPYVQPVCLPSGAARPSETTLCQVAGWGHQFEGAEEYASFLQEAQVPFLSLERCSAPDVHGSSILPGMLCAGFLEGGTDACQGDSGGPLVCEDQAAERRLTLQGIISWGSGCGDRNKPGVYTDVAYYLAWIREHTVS
The series can be described thus: Inhibition of human coagulation factor XIIA using Boc-Gln-Gly-Arg-AMC as fluorogenic substrate measured at 1 min interval for 1 hr by fluorometric assay.

In series [4] the target is T3, Coagulation factor XII (Homo sapiens) (UniProt P00748).
T3 sequence (whole entry): T2 sequence (P00748 whole entry)
The experiment in a line: Inhibition of human coagulation factor XIIA in presence of Boc-Gln-Gly-Arg-AMC as fluorogenic substrate at 1 uM measured at 1 min interval for 1 hr by fluorometric assay relative to control. In short, it runs like this:
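Screening of crude microscale amide-coupling products. Conversion was measured by 1H NMR and product content normalised to 76 µmol/L in DMSO, then tested at 1 µM and 100 nM in the fluorogenic FXIIa or thrombin assay. A 0-conversion reaction served as blank. Percent inhibition is from triplicates.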

Series [5] has as its system Blood. The series can be described thus: Effect on blood coagulation in human blood assessed as increase in prothrombin time at 300 uM incubated for 3 mins followed by CaCl2 addition by PT reagent based assay relative to control. Conditions: 0.05 h. Format: ADME, tissue-based. The procedure, abridged:
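Clotting was started with PT reagent already containing CaCl2, prewarmed to 37 °C, and clotting time was recorded. Increase is given relative to DMSO; at least triplicate, mean ± SD.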

Series [6] has as its target T4, Fatty-acid amide hydrolase 1 (Rattus norvegicus, UniProt P97612).
T4 sequence (P97612 whole entry): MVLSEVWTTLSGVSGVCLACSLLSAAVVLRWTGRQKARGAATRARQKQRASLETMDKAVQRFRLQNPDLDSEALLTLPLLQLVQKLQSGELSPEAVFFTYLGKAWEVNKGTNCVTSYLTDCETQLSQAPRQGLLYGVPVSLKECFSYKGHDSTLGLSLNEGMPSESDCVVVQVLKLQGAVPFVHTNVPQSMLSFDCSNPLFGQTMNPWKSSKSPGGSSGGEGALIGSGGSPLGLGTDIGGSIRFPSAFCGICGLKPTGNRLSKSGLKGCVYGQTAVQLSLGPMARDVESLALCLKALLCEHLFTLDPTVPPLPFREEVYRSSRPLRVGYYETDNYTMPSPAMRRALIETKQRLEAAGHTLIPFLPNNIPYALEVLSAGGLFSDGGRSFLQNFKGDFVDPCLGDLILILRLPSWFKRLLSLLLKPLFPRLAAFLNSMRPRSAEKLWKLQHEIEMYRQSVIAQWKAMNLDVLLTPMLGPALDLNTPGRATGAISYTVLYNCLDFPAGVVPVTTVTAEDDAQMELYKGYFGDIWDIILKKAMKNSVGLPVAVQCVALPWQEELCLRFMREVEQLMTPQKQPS
The series can be described thus: Inhibition of FAAH in rat brain membrane using N-(2-hydroxyethyl)-4-pyren-1-ylbutanamide as substrate measured after 60 mins by reverse-phase HPLC-based fluorescence assay. Format: cell membranes.

Series [7] relates to Blood. The experiment in a line: Anticoagulant activity in human blood assessed as activated partial thromboplastin time at 300 uM incubated for 1 min by aPTT reagent based assay (reference value: 44 sec). The series is classed as functional. The procedure, abridged: as §1
A further series concerns the target Plasma kallikrein (Homo sapiens, UniProt P03952). The series can be described thus: Inhibition of human kallikrein using Mes-dArg-Pro-Arg-AMC as fluorogenic substrate measured at 1 min interval for 1 hr by fluorometric assay.

Where only a bound is given, the exact number is not on record here.

Chain of Coagulation factor XI (P03951 19-387 limits assumed): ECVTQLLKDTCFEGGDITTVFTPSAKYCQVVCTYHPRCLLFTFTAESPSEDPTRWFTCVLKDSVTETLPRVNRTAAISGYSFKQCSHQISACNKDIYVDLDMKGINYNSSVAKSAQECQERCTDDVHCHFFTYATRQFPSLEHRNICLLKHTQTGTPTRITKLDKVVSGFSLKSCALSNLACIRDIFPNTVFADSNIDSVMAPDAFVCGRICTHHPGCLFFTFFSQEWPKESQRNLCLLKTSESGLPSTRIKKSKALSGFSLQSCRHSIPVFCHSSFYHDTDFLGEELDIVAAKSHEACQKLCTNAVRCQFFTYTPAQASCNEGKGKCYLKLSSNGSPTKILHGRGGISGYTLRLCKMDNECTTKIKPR
Chain of Coagulation factor XI (P03951 388-625 limits assumed): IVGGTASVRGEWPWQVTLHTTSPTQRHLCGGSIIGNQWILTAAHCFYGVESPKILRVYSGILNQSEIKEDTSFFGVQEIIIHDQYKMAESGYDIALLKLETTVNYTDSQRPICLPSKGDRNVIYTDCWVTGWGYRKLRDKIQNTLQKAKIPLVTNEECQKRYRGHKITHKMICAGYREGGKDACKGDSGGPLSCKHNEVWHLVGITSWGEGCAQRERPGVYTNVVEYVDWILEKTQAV
Chain of Plasminogen (P00747 97-580 limits assumed): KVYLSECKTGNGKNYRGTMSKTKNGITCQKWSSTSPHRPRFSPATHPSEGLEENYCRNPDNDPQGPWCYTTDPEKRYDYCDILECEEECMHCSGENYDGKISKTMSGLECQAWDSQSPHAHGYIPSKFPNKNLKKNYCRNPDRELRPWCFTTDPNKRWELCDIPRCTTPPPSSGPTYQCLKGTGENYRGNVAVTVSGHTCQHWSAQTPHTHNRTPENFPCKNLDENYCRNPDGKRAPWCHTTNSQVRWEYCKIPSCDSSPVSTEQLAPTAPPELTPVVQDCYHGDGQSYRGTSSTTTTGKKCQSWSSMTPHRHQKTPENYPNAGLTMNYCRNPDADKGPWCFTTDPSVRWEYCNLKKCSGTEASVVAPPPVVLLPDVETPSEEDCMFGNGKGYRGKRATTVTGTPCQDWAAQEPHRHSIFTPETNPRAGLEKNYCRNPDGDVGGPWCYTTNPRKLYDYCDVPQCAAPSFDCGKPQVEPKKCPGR
Chain of Plasminogen (P00747 581-810 limits assumed): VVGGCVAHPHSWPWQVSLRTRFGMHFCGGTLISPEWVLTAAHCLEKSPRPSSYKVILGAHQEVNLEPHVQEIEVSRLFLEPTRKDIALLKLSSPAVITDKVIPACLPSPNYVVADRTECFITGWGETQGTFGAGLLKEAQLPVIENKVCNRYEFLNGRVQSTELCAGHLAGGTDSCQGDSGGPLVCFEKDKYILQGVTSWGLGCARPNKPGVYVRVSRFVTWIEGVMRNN
Chain of Coagulation factor X (P00742 41-179 limits assumed): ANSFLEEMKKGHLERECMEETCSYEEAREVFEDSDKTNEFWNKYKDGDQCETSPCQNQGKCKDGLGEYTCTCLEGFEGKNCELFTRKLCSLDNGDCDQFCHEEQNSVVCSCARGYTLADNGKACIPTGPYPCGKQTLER
Chain of Coagulation factor X (P00742 235-488 limits assumed): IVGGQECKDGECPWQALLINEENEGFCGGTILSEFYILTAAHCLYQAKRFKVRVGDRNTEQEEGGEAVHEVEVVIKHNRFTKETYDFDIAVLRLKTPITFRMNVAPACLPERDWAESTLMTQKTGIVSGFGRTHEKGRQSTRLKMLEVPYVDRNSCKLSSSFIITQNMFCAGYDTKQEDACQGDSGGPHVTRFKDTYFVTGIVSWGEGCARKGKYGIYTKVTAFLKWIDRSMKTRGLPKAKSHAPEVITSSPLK
Chain of Plasma kallikrein (P03952 20-390 limits assumed): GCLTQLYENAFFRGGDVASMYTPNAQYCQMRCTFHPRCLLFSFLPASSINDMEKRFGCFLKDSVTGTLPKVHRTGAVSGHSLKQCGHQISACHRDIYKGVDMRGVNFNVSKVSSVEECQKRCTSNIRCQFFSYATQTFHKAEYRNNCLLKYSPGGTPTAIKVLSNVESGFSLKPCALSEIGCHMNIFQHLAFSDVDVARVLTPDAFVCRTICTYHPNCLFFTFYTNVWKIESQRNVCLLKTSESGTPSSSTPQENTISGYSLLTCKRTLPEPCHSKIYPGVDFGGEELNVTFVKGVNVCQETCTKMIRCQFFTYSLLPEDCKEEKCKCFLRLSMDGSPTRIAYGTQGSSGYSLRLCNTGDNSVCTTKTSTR
Chain of Plasma kallikrein (P03952 391-638 limits assumed): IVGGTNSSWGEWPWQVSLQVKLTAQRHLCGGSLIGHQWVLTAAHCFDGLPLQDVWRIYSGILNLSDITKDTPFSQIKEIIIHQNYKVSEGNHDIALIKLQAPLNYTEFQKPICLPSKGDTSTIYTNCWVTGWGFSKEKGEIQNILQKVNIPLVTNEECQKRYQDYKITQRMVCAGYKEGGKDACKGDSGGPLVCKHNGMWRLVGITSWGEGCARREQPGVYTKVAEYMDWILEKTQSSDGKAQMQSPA

For `Nc1nc(-c2ccccn2)nn1C(=O)c1ccccc1`, the IC50 against Coagulation factor XI was greater than 5 µM; on Prothrombin it was 0.235 µM; against Plasminogen, greater than 5 µM; in series [2] it was 7.93 µM; against Coagulation factor X, greater than 5 µM; at Monoglyceride lipase, greater than 5 µM. For the same compound, the IC50 is greater than 5 µM in [3], 0.132 µM at Coagulation factor XII, greater than 5 µM in series [6] and greater than 5 µM at Plasma kallikrein. Further, the results for the Activity in the series with Blood [1] and in the series with Blood [5] were 143% and 12%, respectively. Moreover, in series [4], the inhibition was determined as 81%. For the same compound, the APTT in the series on Blood [7] was 108 s.

The IC50 is the point on the concentration scale where inhibition reaches its midpoint. Usually inhibition stands for the relative decrease from the control value, in per cent.
